What was measured:
[1] = system: Liver microsome; test: Drug metabolism in human liver microsomes assessed as (3-(1H-indol-2-yl)phenyl)(3,4,5-trimethoxyphenyl)methanol formation at 0.5 uM after 2 hrs by LC-MS/MS analysis in presence of 3 mM NADPH; type: ADME
How it was run: (§1)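 Pooled liver microsomes (1 mg/ml protein) incubated with 0.5 µM substrate and 3 mM NADPH in 65 mM potassium phosphate, pH 7.4, 1% methanol, at 37°C for 2 h. Stopped with ice-cold acetonitrile containing internal standard, centrifuged. Supernatant analysed by LC-MS/MS on a C18 column, 15-min gradient, with product ion scans for metabolite identification.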

[2] = AUC (infinity) in ICR mouse at 5 mg/kg, po via gavage by LC-MS/MS analysis; type: ADME, organism-based; parameters: time infinity, dose 5 mg/kg, route oral; conditions: plasma
How it was run: (§2)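 Male ICR mice (5–6 weeks, 20–25 g), single doses of 1, 5 or 15 mg/kg in 10% DMSO/PEG300, given iv by tail vein, ip, or orally by gavage. Three to four mice per time point, euthanized under isoflurane, blood drawn from posterior vena cava. Plasma protein precipitated with acetonitrile containing internal standard, then LC-MS/MS (MRM m/z 388.2→192). Noncompartmental analysis of mean concentration-time data, AUCinf by trapezoidal rule with extrapolation, CL = dose/AUCinf, Cmax read from the curve. F = (AUCnon-iv × dose iv)/(AUCiv × dose non-iv). n = 3 per dose group.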

[3] = Oral bioavailability in ICR mouse at 5 mg/kg via gavage after 30 mins by LC-MS/MS analysis; type: ADME, organism-based; conditions: in vivo
How it was run: (§3)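 Male ICR mice (5–6 weeks, 20–25 g) dosed by gavage in 10% DMSO in PEG300. Three to four mice per time point were euthanized under isoflurane and blood taken from the posterior vena cava. Plasma was acetonitrile-precipitated and analysed by LC-MS/MS (MRM m/z 388.2→192). Tmax read by visual inspection. F = (AUC_oral × dose_iv)/(AUC_iv × dose_oral), with AUC_inf by trapezoidal rule; n = 3/dose group.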

[4] = Terminal half life in ICR mouse at 1 mg/kg, po via gavage by LC-MS/MS analysis; type: ADME, organism-based; parameters: dose 1 mg/kg, route oral; conditions: in vivo, read-out: beta t1/2 (converted)
How it was run: (§4)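 Male ICR mice (20–25 g) given the compound intraperitoneally or by gavage in 10% DMSO/PEG300. Three to four mice were sacrificed per time point and plasma collected from the vena cava. Plasma was precipitated with acetonitrile containing internal standard and analysed by LC-MS/MS. Noncompartmental analysis of mean concentration-time data: terminal t1/2 = ln2/λz; Tmax by inspection; n = 3/dose group.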

[5] = Terminal half life in ICR mouse at 5 mg/kg, iv by LC-MS/MS analysis; type: ADME, organism-based; parameters: dose 5 mg/kg, route intravenous; conditions: in vivo, read-out: beta t1/2 (converted)
How it was run: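 Tail-vein injection in male ICR mice (5–6 weeks), vehicle 10% DMSO in PEG300. Serial terminal sampling of 3–4 mice per time point, with posterior vena cava blood. Plasma was acetonitrile-precipitated and measured by LC-MS/MS. Noncompartmental analysis of mean data: t1/2 = ln2/λz, CL = dose/AUC_inf, Vd_ss = CL × MRT_inf; n = 3/dose group.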

[6] = Metabolic stability in human liver microsomes assessed as half life during phase 1 at 0.5 uM by LC-MS/MS analysis in presence of 3 mM NADPH and absence of UDPGA; type: ADME; conditions: read-out: alphat1/2
How it was run: (§5)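 Pooled liver microsomes (1 mg/ml) incubated with 0.5 µM substrate and 3 mM NADPH in 65 mM potassium phosphate, pH 7.4, 1% methanol, at 37°C. The phase I+II set also had 5 mM UDPGA, 5 mM D-saccharolactone, 50 µg/ml alamethicin and 3 mM MgCl2. Stopped at 10–90 min with cold acetonitrile plus internal standard. Parent remaining by LC-MS/MS relative to time 0. t1/2 from a two-parameter single exponential decay fit; n = 2–3.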

[7] = system: Liver microsome; test: Drug metabolism in dog liver microsomes assessed as (3-(1H-indol-2-yl)phenyl)(3,4,5-trimethoxyphenyl)methanol formation at 0.5 uM after 2 hrs by LC-MS/MS analysis in presence of 3 mM NADPH; type: ADME, Canis lupus familiaris; how it was run: as §1
[8] = Mean residence time (infinity) in ICR mouse at 15 mg/kg, iv by LC-MS/MS analysis; type: ADME, organism-based; parameters: dose 15 mg/kg, route intravenous; conditions: in vivo; how it was run: as §2
[9] = Terminal half life in ICR mouse at 5 mg/kg, po via gavage by LC-MS/MS analysis; type: ADME, organism-based; parameters: dose 5 mg/kg, route oral; conditions: in vivo, read-out: beta t1/2 (converted); how it was run: as §4
[10] = Mean residence time (infinity) in ICR mouse at 15 mg/kg, ip by LC-MS/MS analysis; type: ADME, organism-based; parameters: dose 15 mg/kg, route intraperitoneal; conditions: in vivo; how it was run: as §2
[11] = Metabolic stability in mouse liver microsomes assessed as half life during phase 1 at 0.5 uM by LC-MS/MS analysis in presence of 3 mM NADPH and absence of UDPGA; type: ADME; conditions: read-out: alphat1/2
How it was run: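 Pooled liver microsomes at 1 mg/ml protein with 3 mM NADPH, 0.5 μM substrate in 65 mM potassium phosphate pH 7.4, 1% methanol, 37°C. Incubations stopped at 10, 20, 30, 60 and 90 min with ice-cold acetonitrile plus internal standard, then LC-MS/MS of parent remaining relative to time 0. Half-life from a two-parameter single exponential decay fit; n = 2 to 3.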

[12] = Tmax in ICR mouse at 15 mg/kg, po by LC-MS/MS analysis; type: ADME, organism-based; parameters: dose 15 mg/kg, route oral; conditions: in vivo; how it was run: as §3
[13] = Metabolic stability in dog liver microsomes assessed as half life during phase 1 and 2 at 0.5 uM by LC-MS/MS analysis in presence of 3 mM NADPH and […] UDPGA; type: ADME, Canis lupus familiaris; conditions: read-out: alphat1/2
[14] = Terminal half life in ICR mouse at 15 mg/kg, po via gavage by LC-MS/MS analysis; type: ADME, organism-based; parameters: dose 15 mg/kg, route oral; conditions: in vivo, read-out: beta t1/2 (converted); how it was run: as §4
[15] = Cmax in ICR mouse at 15 mg/kg, ip by LC-MS/MS analysis; type: ADME, organism-based; parameters: dose 15 mg/kg, route intraperitoneal; conditions: in vivo; how it was run: as §2
[16] = Oral bioavailability in ICR mouse at 15 mg/kg via gavage after 30 mins by LC-MS/MS analysis; type: ADME, organism-based; conditions: in vivo; how it was run: as §3
[17] = Mean residence time (infinity) in ICR mouse at 1 mg/kg, iv by LC-MS/MS analysis; type: ADME, organism-based; parameters: dose 1 mg/kg, route intravenous; conditions: in vivo; how it was run: as §2
[18] = Metabolic stability in dog liver microsomes assessed as half life during phase 1 at 0.5 uM by LC-MS/MS analysis in presence of 3 mM NADPH and absence of UDPGA; type: ADME, Canis lupus familiaris; conditions: read-out: alphat1/2; how it was run: as §5
[19] = AUC (infinity) in ICR mouse at 15 mg/kg, iv by LC-MS/MS analysis; type: ADME, organism-based; parameters: time infinity, dose 15 mg/kg, route intravenous; conditions: plasma; how it was run: as §2
[20] = AUC (infinity) in ICR mouse at 5 mg/kg, ip by LC-MS/MS analysis; type: ADME, organism-based; parameters: time infinity, dose 5 mg/kg, route intraperitoneal; conditions: plasma; how it was run: as §2
[21] = Drug metabolism in mouse liver microsomes assessed as (3-(1H-indol-2-yl)phenyl)(3,4,5-trimethoxyphenyl)methanol formation at 0.5 uM after 2 hrs by LC-MS/MS analysis in presence of 3 mM NADPH; type: ADME; how it was run: as §1
[22] = Metabolic stability in human liver microsomes assessed as half life during phase 1 and 2 at 0.5 uM by LC-MS/MS analysis in presence of 3 mM NADPH and 5 mM UDPGA; conditions: read-out: alphat1/2
[23] = AUC (infinity) in ICR mouse at 15 mg/kg, ip by LC-MS/MS analysis; type: ADME, organism-based; parameters: time infinity, dose 15 mg/kg, route intraperitoneal; conditions: plasma; how it was run: as §2
[24] = Cmax in ICR mouse at 5 mg/kg, ip by LC-MS/MS analysis; type: ADME, organism-based; parameters: dose 5 mg/kg, route intraperitoneal; conditions: in vivo; how it was run: as §2
[25] = AUC (infinity) in ICR mouse at 1 mg/kg, iv by LC-MS/MS analysis; type: ADME, organism-based; parameters: time infinity, dose 1 mg/kg, route intravenous; conditions: plasma; how it was run: as §2

COc1cc(C(=O)c2cccc(-c3cc4ccccc4[nH]3)c2)cc(OC)c1OC
Drug metabolism [1]: metabolite_detected | AUC(0-inf) [2]: 517 ng·h/mL | bioavailability [3]: 13% | half-life [4]: 8.7 h | half-life [5]: 4.3 h | half-life at 0.5 µM [6]: 0.4 h | Drug metabolism [7]: metabolite_detected | MRT inf [8]: 8.8 h | half-life [9]: 7.7 h | MRT inf [10]: 7 h | half-life at 0.5 µM [11]: 0.617 h | Tmax [12]: 0.5 h | half-life at 0.5 µM [13]: 0.55 h | half-life [14]: 7.9 h | Cmax [15]: 4290 ng/mL | bioavailability [16]: 8% | MRT inf [17]: 3 h | half-life at 0.5 µM [18]: 0.483 h | AUC(0-inf) [19]: 13400 ng·h/mL | AUC(0-inf) [20]: 3750 ng·h/mL | Drug metabolism [21]: metabolite_detected | half-life at 0.5 µM [22]: 0.5 h | AUC(0-inf) [23]: 12600 ng·h/mL | Cmax [24]: 1440 ng/mL | AUC(0-inf) [25]: 617 ng·h/mL
